Measured values reported in the RNAGym collection of RNA variant scans (doi:10.1126/science.aae0568).
Fewer inactive variants are shown than the library holds.

B1: tRNA (parent)
chain: GUUCCGUUGGCGUAAUGGUAACGCGUCUCCCUCCUAAGGAGAAGACUGCGGGUUCGAGUCCCGUACGGAACG

Variants of: B1
Experiment: yeast fitness relative to wild type (ratio to wild type); higher = fitter; tRNA-Arg(CCU), competitive growth, 37 C, YPD
Summary of the method: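 Amplicons of the tRNA-Arg(CCU) gene were sequenced, 100-nucleotide paired-end, from the start population and from each end population of a pooled yeast competition. The competition, in six parallel replicates, lasted 24 hours in YPD at 37°C. Fitness relative to wild type was calculated from changes in genotype frequencies. Genotypes had to have ≥ 100 starting reads, and estimates < 0.5 were set to 0.5.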

Variant	yeast fitness
GUUCCGUUGGUGUCAUGGUAACGCGUCUCCCUCCUACGGAGAAGACUGCGGGUUCGAGUCCCGUACGGAACG [C11U A14C A37C]	0.544
GUUCCGUUGGUGUACUGGUAACGCGUCUCCCUCCUAAGGAGAAGACUGCGGGUUCGAGUCCCGUACGGAUCG [C11U A15C A70U]	0.586
GUUCCGUUGGUGUUAUGGUAACGCGUCACCCUUCUAAGGAGAAGACUGCGGGUUCGAGUCCCGUACGGAACG [C11U A14U U28A C33U]	0.535
GUUCCGUUGGUGUACUGGUAACGCGUAUCCCUCCUAAGCAGAAGACUGCGGGUUCGAGUCCCGUACGGAACG [C11U A15C C27A G39C]	≤ 0.5
GUUCCGUUGGUGUCAUGGUAACGCGUCUCCCUCCUAAGGCGAACACUGCGGGUUGGAGUCCCGUACGGAACG [C11U A14C A40C G44C C55G]	≤ 0.5
GUUCCGUUGGUGUCAUGGUAACGCGUCUCCCUCCUAAGGAGAAGACUGCGGGUUCGAGUCCCGUACGGAACG [C11U A14C]	0.745
GUUCCGUUGGUGUGAUGGUAACGCGUCUCCCUCCUAAGGAGAAGACUGCGGGUUCGAGUCCCGUACGGAACG [C11U A14G]	0.865
GUUCCGUUGGUGUGAUGGUAACGGGUUUCCCUCCUAAGGAACAGACUGCGGGUUCGAGUCCCGUACCGAACG [C11U A14G C24G C27U G41A A42C G67C]	≤ 0.5
GUUCCGUUGGGGUAAUGGUAACGCGUCUCCCUCCUAAGGAGAAGACAGCGGGUUCGAGUCGCGUACGGAACG [C11G U47A C61G]	≤ 0.5
GUUCCGUUGGUGUACUGGUAUCGAGUCUCCCUACUAAGGAGAAGACUGCGGGUUCGAGUCCCGUAAGGAACG [C11U A15C A21U C24A C33A C66A]	≤ 0.5
GUUCCGUUGGGGUAAUGGUAACGCGUCCCCCUCCUAAGAAGAAGACUGCGGGUUCGAGUACCGUACAGAACG [C11G U28C G39A C60A G67A]	≤ 0.5
GUUCCGUUGGUGUACUGGUAACGCGUGUCUCUCCUAAGGAGAAGAAUGCGGGUUCGAGUCCCGUACGGAACG [C11U A15C C27G C30U C46A]	≤ 0.5
GUUCCGUUGGUGUUAUGGUAACGGGUCUCCCUCCUAAGGAGAAAACUGUGGGUUCGAGUCCCGUACUGAACG [C11U A14U C24G G44A C49U G67U]	≤ 0.5
GUUCCGUUGGUGUAAUGGUAACGCGUCUCCCUCCUAAGGAGAAGACUGCGGGUUCGAGUCCCGUACGGAACG [C11U]	1.01
GUUCCGUUGGGGUAAUGGUAACGCGUCUCCCUCCAAAGGAGAAGACUGCGGGUUCGAGUCCCGUAGGGAACG [C11G U35A C66G]	≤ 0.5
GUUCCGUUGGUGUGAUGGUAACGCGUCUCCCUCCCAAGGAGAAGACUGCGGGUUCGAGUGCCGUACGGAACG [C11U A14G U35C C60G]	≤ 0.5
GUUCCGUUGGUGUAGUGGUAACGCGUCUCCCUCCUAAGGAGAUGACUGCGGGUUCGAGUCCCGUACGGAACG [C11U A15G A43U]	0.666
GUUCCGUUGGGGUAAUGGUAACGCGUCUCCCACCUAAGGAGAAGAUUGCGGGUUCGAGUCCCGUACGGAACG [C11G U32A C46U]	0.598
GUUCCGUUGGUGUGAUGGUAACGCGUCUCCCUCCUAAGGAGAAGAAUGCGAGUUCGAGUCCCGUACGGAACG [C11U A14G C46A G51A]	0.615

Variant	yeast fitness
GUUCCGUUGGUGUACUGGUAACGCGUAUCCCUCCUAAGCAGAAGACUGCGGGUUCGAGUCCCUAACGGAACG [C11U A15C C27A G39C G63U U64A]	≤ 0.5
GUUCCGUUGGGGUAAUGGUAACGCGUCUCCCGUCUAUGGAGAAGACUGCGGGUUCGAGUCCCGUACGGAACG [C11G U32G C33U A37U]	≤ 0.5
GUUCCGUUGGGGUAAUGGUAACGCGUCUCCCUCCUAAGGAGAAGACUGCGGGUUCGAGACCCGUACGGAACG [C11G U59A]	0.641
GUUCCGUUGGUGUGAUGGUAACGCGUGUCCUUCCUAAGGAGAAGACUGCGGGUUCGAGUCCCGUACGCAACG [C11U A14G C27G C31U G68C]	≤ 0.5
GUUCCGUUGGGGUAAUGGUAACGCGUCUCCCUCCUAAGGAGAAGACAGCGGGUUCGAGUCCCGUACGCAACG [C11G U47A G68C]	≤ 0.5
GUUCCGUUGGUGUACUGGUAGCGGGUCACCCUCCUAAGGAGAAGACUGCGGGUUCGAGUCUCGUACGGAACG [C11U A15C A21G C24G U28A C61U]	≤ 0.5
GUUCCGUUGGUGUGAUGGUAACGGGUCUCCCUCCUAAGGAGAAGACUGCGGGUUCGAGUCCCGUACGGAACG [C11U A14G C24G]	≤ 0.5
GUUCCGUUGGUGUCGUGGUAACGCGACUCCCUCAUAAGGAGAAGACUGCGGGUUCGAGUCCCAUACGGAACG [C11U A14C A15G U26A C34A G63A]	≤ 0.5
GUUCCGUUGGUGUCAUGGUAACGCGUCUCCCUCCUAAGGAGAAGACUGCGGGUACGAGUCCCGUACGGAACG [C11U A14C U54A]	≤ 0.5
GUUCCGUUGGGGUAAUGGUAACGCGUCUCCCUCCAAAGGAGAAGACUGCGGGUUCGAGUCCCGUACGGAACG [C11G U35A]	0.528
GUUCCGUUGGGGUAAUGGUAACGCGUCUCCCUCCAAAGGAGAAGACUGCGGGUUCGAGUCCCGUACGCAACG [C11G U35A G68C]	≤ 0.5
GUUCCGUUGGUGUACUGGUAACGCGUAUCCCUCCUAAGCAGAAGACUGCGGGUUCGAGUCCCGUACUGAACG [C11U A15C C27A G39C G67U]	≤ 0.5
GUUCCGUUGGUGUGAUGGUAACGCGUCUCCCUCCUACGGAGAAGACUGCGGGUUCGAGUCCCGUACGGAACG [C11U A14G A37C]	0.737
GUUCCGUUGGUGUACUGGUAACGCGUCUCCCUCCUAAGGAGAAGACUGCGGGUUCAAGUCCCGUACGGAACG [C11U A15C G56A]	0.57
GUUCCGUUGGGGUAAUGGUAACGCGUCCCCCUCCUAAGGAGAAGACUGCGGGUUCGAGUACCGUACAGAACG [C11G U28C C60A G67A]	0.567
GUUCCGUUGGUGUUAUGGUAACGCGUCUCCCUCCUAAGGGGCAGACUGCGGGUUCGAGUCCCGUACGGAACG [C11U A14U A40G A42C]	≤ 0.5
GUUCCGUUGGUGUACUGGUAACGCGUCUCUCUCCUAAGGAGCAGACUGCGGGUUCGAGUCCCGUACGGAACG [C11U A15C C30U A42C]	≤ 0.5
GUUCCGUUGGUGUUAUGGUAACGCGUUUCCCUCCUAAGGGGAAGACUGCGGGUUCGAGUCCCGUACGGAACG [C11U A14U C27U A40G]	≤ 0.5
GUUCCGUUGGUGUGAUGGUAACGCGUCUCCCUCCUAAGGAGAAGACUGCGCGUUCGAGUCCCGUACGGUACG [C11U A14G G51C A69U]	≤ 0.5
